Source: PubChem BioAssay (several laboratories)
GalR3 antag = GalR3 antagonists in HEK293 cells, primary screen, cell-based, fluorescence readout | HEK293 GalR3-CNG cAMP membrane potential fluorescence; galR3 body fused to GalR1 C-terminus | inhibition, % at 3 µM | 360,000 compounds, 0.44% hits | AID 651719, 2012;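 active means inhibition above the screen-wide average plus 3 SD, cut at about 13% in these data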;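 further: forskolin and galanin both at EC90 stimulate the cells; cAMP rise reported by CNG channel membrane potential dye signal; 0% = forskolin plus galanin with DMSO and 100% = forskolin alone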
Target sequence (O60755 1-299 limits assumed): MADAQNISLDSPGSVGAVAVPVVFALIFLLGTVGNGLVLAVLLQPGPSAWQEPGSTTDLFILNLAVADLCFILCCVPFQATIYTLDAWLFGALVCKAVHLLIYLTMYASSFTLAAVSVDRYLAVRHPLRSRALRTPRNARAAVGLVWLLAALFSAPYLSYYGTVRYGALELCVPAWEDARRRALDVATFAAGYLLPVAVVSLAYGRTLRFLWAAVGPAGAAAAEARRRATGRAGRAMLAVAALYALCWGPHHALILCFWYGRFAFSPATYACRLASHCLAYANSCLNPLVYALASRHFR
PG9 Ab binder = binders of HIV-1 gp120 antibody PG9, primary screen, biochemical, TR-FRET | AID 624416, 2012 | HIV-1 gp120 / PG9 antibody interaction | TR-FRET gp120-PG9 antibody binding | inhibition, % at 6.7 µM | 360,000 compounds, 0.43% hits; in the data active means inhibition above about 8.5%
NR2E3 ag-1 = NR2E3 agonists in two-hybrid cells, primary screen, cell-based, luminescence, CHO-S, Gal4-NCOR/VP16-NR2E3. 360,000 compounds, 0.35% hits. luciferase. inhibition of corepressor binding, % at 3.98 µM. AID 602229, 2012;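 active means inhibition above the mean of all tested compounds plus 3 SD, cut at about 70% in these data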;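 further: 0% = DMSO with NR2E3 transfected cells and 100% = cells lacking NR2E3 construct; higher means lower luciferase signal from less NR2E3 corepressor binding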
Target sequence (Q9Y5X4 whole entry, looked up, the tested form may be a part): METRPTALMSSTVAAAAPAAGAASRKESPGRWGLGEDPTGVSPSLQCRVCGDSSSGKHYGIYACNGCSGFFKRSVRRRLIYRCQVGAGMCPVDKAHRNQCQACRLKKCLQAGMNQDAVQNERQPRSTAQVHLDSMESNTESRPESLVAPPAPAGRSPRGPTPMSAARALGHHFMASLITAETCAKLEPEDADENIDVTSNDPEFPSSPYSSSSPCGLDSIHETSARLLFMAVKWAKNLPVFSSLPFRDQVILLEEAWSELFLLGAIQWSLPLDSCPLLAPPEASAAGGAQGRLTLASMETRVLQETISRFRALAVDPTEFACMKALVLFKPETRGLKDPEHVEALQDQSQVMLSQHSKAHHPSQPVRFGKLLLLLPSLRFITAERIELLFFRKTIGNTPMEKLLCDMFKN
NR2E3 ag-2 = inhibitors of NR2E3-RetCOR corepressor binding, primary screen, NR2E3 agonist project, biochemical, TR-FRET, GST-NR2E3, biotin-RetCOR; Photoreceptor-specific nuclear receptor (Homo sapiens), Q9Y5X4; 1536-well; inhibition of corepressor binding, % at 4.78 µM; 320,000 compounds, 0.12% hits; AID 2300, 2010;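 active means percent inhibition above the cutoff of mean plus 3 SD of all tested compounds, set per screening campaign, cut at about 20% in these data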;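 further: 0% = DMSO wells and 100% = biotin wells as full block of FRET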
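Test system – NR2E3–RetCOR corepressor complex · Quantity – NR2E3 fusion 1.35 nM · Buffer or medium – Tris pH 7.5 · Incubation – Compound–protein incubation for 5 h at 4 °C · Technique – TR-FRET, Eu(K)-anti-GST donor, streptavidin-D2 acceptor, ex 340, em 617/671 nm · Evaluation – percent inhibition of 671/617 nm emission ratio versus biotin and DMSO controls · Plate – 1536-well format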
Rev-erbA mod = modulators of Rev-erb alpha DNA binding, primary screen, biochemical, FITC-DNA, fluorescence polarization, uHTS. 370,000 compounds, 0.79% hits. activity, % at 10 µM. Nuclear receptor subfamily 1 group D member 1 (Homo sapiens), P20393. Rev-erbα–FITC-DNA binding, 90 min;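 active means activity above about 14%, limit read from the data; passing the limit was not always enough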;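 further: 0% = DMSO wells with 35 nM protein and 100% = DMSO wells with 750 nM protein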
NR2E3 ag conf = NR2E3 agonist confirmation in cells, cell-based, luminescence, CHO-S two-hybrid | shares compounds with NR2E3 ag-1 | CHO-S mammalian two-hybrid NR2E3-NCOR, luciferase luminescence | inhibition, % at 3.98 µM | 2,300 compounds, 51% hits | AID 624378, 2012;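 active means average inhibition above a cutoff equal to the mean inhibition of all tested compounds plus one SD, cut at about 70% in these data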;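 further: 0% = DMSO in NR2E3 cells and 100% = DMSO in cells lacking NR2E3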
GAL4-VP16 luc = GAL4-VP16 reporter modulators, confirmation, counter-screen for NR2E3 agonist project, cell-based, luminescence, CHO-S, high throughput. shares compounds with NR2E3 ag-1. inhibition, % at 3.98 µM. CHO-S GAL4-VP16 luciferase reporter. AID 624379, 2012. 2,300 compounds, 29% hits;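 active means mean inhibition above a cutoff equal to the average over all tested compounds plus one standard deviation, cut at about 70% in these data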;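 further: luciferase from a UAS reporter driven by GAL4-VP16 transactivation; 0% = DMSO with VP16-transfected cells and 100% = DMSO with cells lacking VP16; higher means less reporter light so more repression of VP16 activity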
Numbers without * were called inactive; x = no result given. Most compounds without a hit are left out; they make up all but 1.8% or so of the library.

SMILES	GalR3 antag	PG9 Ab binder	NR2E3 ag-1	NR2E3 ag-2	Rev-erbA mod	NR2E3 ag conf	GAL4-VP16 luc
CCOc1ccc(S(=O)(=O)N2CCCCC2)c2ccccc12	-1.7	0.0	58.5	0.1	3.3	54.8	-9.9
Nc1cc(S(=O)(=O)c2ccc(N3CCCCC3)c(N)c2)ccc1N1CCCCC1	-9.2	-4.2	94.1*	x	0.5	95.2*	83.8*
C[C@@H]1CCCN1c1ccc2c(c1)O[C@H]1CCN(C1)S2(=O)=O	x	x	x	x	-0.4	x	x
NC(=O)c1nn(-c2ccccc2)nc1NC(=O)CSc1nnnn1-c1ccc(Cl)cc1	-1.4	0.8	92.2*	-2.6	-0.5	97.4*	26.3
O=S1(=O)CCOCC(CO)N1Cc1cccc(Br)c1 (centres undefined)	x	x	x	x	3.0	x	x
Cc1ccc(-n2nc3c(=O)n(CCCC(=O)NCc4ccc(F)cc4)nc(C)c3c2C)cc1	-5.1	-0.6	25.6	-1.9	5.4	x	x
c1ccc(OC2CCN(c3ncnc4sccc34)CC2)cc1	x	x	x	x	2.4	x	x
Cc1ccc[n+](C2C(c3ccc([N+](=O)[O-])cc3)C(C#N)=C([S-])NC2(O)C2CC2)c1 (centres undefined)	-6.5	1.4	14.6	2.8	6.2	x	x
CN(Cc1cccc(F)c1)C(=O)c1cccc(S(=O)(=O)N2CCN(Cc3ccccc3)CC2)c1	1.8	-2.3	60.9	-2.0	6.8	49.7	35.8
Cc1ccc(S(=O)(=O)N2[C@@H](c3cccc(Cl)c3)C(C(=O)O)=CC[C@H]2c2ccc(C(C)C)cc2)cc1	-3.7	-1.6	72.5*	0.8	10.6	23.4	26.9
CN(C(=O)COc1ccccc1C(=O)NCCOc1ccccc1)c1ccccc1	5.4	-0.5	76.6*	6.8	-1.5	80.3*	67.5
O=c1cc(-c2ccccc2Cl)oc2c([N+](=O)[O-])c(O)cc(O)c12	-7.2	-1.0	98.0*	6.0	-0.9	98.7*	90.7*
CC(=O)N1CCN(c2ccc(Oc3ccc([N+](=O)[O-])c(C(F)(F)F)c3)cc2)CC1	x	x	99.6*	1.9	x	96.3*	80.5*
CCOC(=O)N/N=C/c1c(C)nn(-c2ccccc2Cl)c1Cl	3.3	0.7	-68.2	1.9	-2.6	x	x
CSC(=S)N/N=C(\C)c1ccc(Br)cc1	0.5	0.2	82.1*	-2.8	-7.5	-15.4	-17.8
CC(C)(C)C(=O)NC(=S)NNC(=O)c1ccc(-c2ccccc2)cc1	x	x	62.4	3.0	x	96.4*	52.3
COc1ccc(-c2cc(C(=O)OCC(=O)NC3CC3)c3ccccc3n2)cc1OC	-5.0	-0.1	-15.4	x	1.4	x	x
NC(=O)c1c(N)[nH]c(C(=O)c2ccccc2)c1-c1ccccn1	x	x	x	x	-1.7	x	x
CN1CCCN(C(=O)CSc2nnc(-c3cccnc3)n2C2CCCCC2)CC1	x	x	x	x	0.2	x	x
Cn1cc(-c2coc3c(C(=O)NCc4cccnc4)cccc23)cn1	-3.9	-2.1	-26.2	x	-1.9	x	x
CCN(CC)S(=O)(=O)c1ccc(C)c(NC(=O)CNc2cccc(S(=O)(=O)N3CCCC3)c2)c1	-2.2	0.1	0.4	1.6	0.8	x	x
CC1Cc2ccccc2N1C(=S)NC(=O)c1ccc(Cl)cc1Cl (centres undefined)	1.8	-1.8	78.2*	2.1	6.5	28.3	26.1
CN(CC(=O)Nc1ccc(Cl)c(C(F)(F)F)c1)CC(=O)NC1CCCCC1	x	x	60.5	-0.2	x	53.2	37.1
O=[N+]([O-])c1ccc(Sc2cccc3cccnc23)c([N+](=O)[O-])c1	-7.4	0.0	78.4*	1.5	4.0	12.3	-23.6
NNC(=S)NCCc1ccccc1	-5.1	-1.1	66.1	-3.5	-2.5	-2.1	-7.3
SMILES	GalR3 antag	PG9 Ab binder	NR2E3 ag-1	NR2E3 ag-2	Rev-erbA mod	NR2E3 ag conf	GAL4-VP16 luc
CCCCOCCCNC(=O)C[C@H]1C[C@@]2(C(=O)OC)C(=C[C@H](C3CCCC3)O[C@@H]2C)N(CCc2ccc(OC)c(OC)c2)C1=O	x	x	x	x	1.5	x	x
O=C(CN1C(=O)C(c2ccc(F)cc2)=NC12CCCC2)Nc1ccc(F)cc1	x	-0.8	74.5*	5.1	-0.1	72.7*	54.5
COC(=O)[C@]12C[C@H](CC(=O)NCCC(C)C)C(=O)N(Cc3ccco3)C1=C[C@H](C(C)(C)C)O[C@@H]2C	x	x	x	x	-1.4	x	x
O=c1cc(CSc2ccc(Cl)cc2)nc(-c2ccccn2)[nH]1	-3.3	-0.6	101.3*	-0.4	0.7	97.8*	60.0
NC1=C(Br)C(=O)c2ncccc2C1=O	-2.6	-6.0	98.6*	x	-11.6	92.4*	50.6
C=Cc1ccc(Cn2nc(-c3ccc(C)cc3)ccc2=O)cc1	-8.8	-0.6	50.4	-6.0	4.0	87.0*	71.7*
COc1ccc(S(=O)(=O)N2CCCCC2)cc1NC(=S)Nc1cccc(Cl)c1C	3.9	-1.0	80.5*	-0.7	4.3	88.8*	-21.8
O=C(NC(=S)N1CCN(c2c(Cl)cccc2[N+](=O)[O-])CC1)c1cccs1	-2.1	0.2	53.9	3.0	0.7	38.9	34.5
CC1CCC(NS(=O)(=O)c2ccc(N3CCCC3=O)cc2)CC1 (centres undefined)	-2.0	-1.5	53.1	0.8	0.9	30.8	31.9
CC(O)CC(C(=O)NNc1ccccc1)C(=O)NNc1ccccc1 (centres undefined)	0.9	-1.6	63.3	5.4	-2.8	41.2	9.8
Cc1cccn2c(=O)nc(SCC(=O)N3N=C(c4cccs4)CC3c3ccc(F)cc3)nc12 (centres undefined)	-2.1	1.8	19.5	x	6.8	x	x
CN(c1ccc(F)cc1)S(=O)(=O)c1ccc(Cl)c(C(=O)Nc2ccncc2)c1	-7.1	0.8	86.7*	4.6	6.7	53.5	60.3
CCCCNC(=O)C[C@H]1C[C@@]2(C(=O)OC)C(=C[C@H](C3CCCC3)O[C@@H]2C)N(Cc2ccc(Cl)cc2Cl)C1=O	x	x	x	x	-2.8	x	x
CCCCN(C(C)=O)c1ccc2c(c1)C1CC2CCN1C(=O)OCc1ccccc1 (centres undefined)	-9.9	0.2	67.5	x	-0.5	91.4*	69.3
O=C(c1cc(COc2ccc(F)cc2Cl)on1)N1CCC(c2ccncc2)CC1	-7.2	2.0	36.1	-1.0	-2.8	x	x
Cc1ccc(-n2nc3c(=O)n(CCCC(=O)NCc4cccc(F)c4)nc(C)c3c2C)cc1	-8.2	0.2	51.7	-0.7	-1.3	20.4	39.3
